In ChEMBL document CHEMBL3865841, “Photosensitizer (PS)-cyanine dye (CD) conjugates: Impact of the linkers joining the PS and CD moieties and their orientation in tumor-uptake and photodynamic therapy (PDT)” (Eur J Med Chem, 2016):
Active and inactive are the calls of the source. No cut-off for these calls is given here.

What was measured:
[1] = Drug uptake in mouse colon 26 cell lysosomes assessed as color overlay at 0.25 to 2 uM after 4 to 24 hrs in dark by FluoSpheres yellow green dye-based confocal microscopic analysis; format: ADME, Lysosome; details: colon 26, 2 µM
Summary of the method: (§1)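 Colon-26 cells seeded at 1.25 × 10⁵ in glass-bottom dishes, cultured 24–48 h, then given conjugate at 0.25, 0.5, 1.0 or 2.0 µM in the dark at 37°C for 4 h and 24 h. Co-stained with MitoTracker Red 2.5 nM for 10 min and FluoSpheres yellow/green 1/10,000 of a 1/10 stock for 24 h. Media replaced before Leica TCS SP2 confocal imaging; excitation 488 (lysosome), 543 (mitochondria), 633 nm (HPPH).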

[2] = Phototoxicity against mouse Colon 26 cells implanted in Balb/c mouse assessed as tumor cure incidents at 1.5 umol/kg, iv preincubated for 24 hrs with subsequent irradiation at 128 J/cm2 measured after 60 days; format: functional
Summary of the method: (§2)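 BALB/c mice bore s.c. Colon-26 tumors (1 × 10⁶ cells, shoulder) of 4–5 mm. Conjugate given i.v. via tail vein at 0.4, 0.75, 1.5, 2.5 or 3.5 µmol/kg. At 24 h unanesthetized mice got 665 nm laser, 128 J/cm², 14 mW/cm², 1.1 cm spot. Regrowth checked daily, volume L*W²/2. Cure = no palpable tumor by day 60; euthanasia at 400 mm³.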

[3] = Drug uptake in human U87 cell mitochondria assessed as color overlay at 0.25 to 2 uM after 4 to 24 hrs in dark by mitotracker red dye-based confocal microscopic analysis; format: ADME; details: u-87mg atcc
Summary of the method: (§3)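 U87 glioblastoma cells seeded at 1.25 × 10⁵ in glass-bottom dishes, cultured 24–48 h, then given conjugate at 0.25, 0.5, 1.0 or 2.0 µM in the dark at 37°C for 4 h and 24 h. Co-stained with MitoTracker Red 2.5 nM for 10 min and FluoSpheres yellow/green 1/10,000 of a 1/10 stock for 24 h. Confocal imaging with excitation 488, 543 and 633 nm.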

[4] = Phototoxicity against mouse Colon 26 cells assessed as reduction in cell viability preincubated for 24 hrs with subsequent 4 J/cm2 irradiation measured after 48 hrs incubation in dark by MTT assay; format: functional, cell-based; details: Colon 26, light or radiation study
Summary of the method: (§4)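 Colon-26 (RPMI-1640, 10% FCS) or U87 (MEM, 10% FCS) cells at 5000/well were given conjugate at 0–4 µM for 24 h. Compounds were formulated in 1% Tween-80/D5W and diluted in medium. Cells were washed and refed, then irradiated at 4 J/cm², 3.2 mW/cm². Then 44 h at 37°C in the dark, MTT 4 h, DMSO, A560. EC50 at 4 J/cm². Colon-26: two independent experiments, triplicates.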

[5] = Ratio of drug uptake in tumor to skin in Balb/c mouse implanted with mouse Colon 26 cells at 0.3 umol/kg, iv after 24 hrs by reflectance spectroscopic analysis; format: ADME, organism-based; details: in vivo
[6] = Drug uptake in human U87 cell lysosomes assessed as color overlay at 0.25 to 2 uM after 4 to 24 hrs in dark by FluoSpheres yellow green dye-based confocal microscopic analysis; format: ADME, Lysosome; details: u-87mg atcc; summary of the method: as §3
[7] = Drug uptake in human U87 cells at 1 uM after 24 hrs in dark by flow cytometry; format: ADME, cell-based; details: u-87mg atcc
Summary of the method: (§5)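 Colon-26 or U87 cells seeded at 5.0 × 10⁵ per well, 24 h, then exposed to conjugate at 1 µM in the dark at 37°C for 24 h. Cells harvested, spun cold at 10°C, resuspended in cold 2% FCS in PBS, run on a BD LSR II. Analysis used the 405 nm violet laser with 780/60, 710/50 and 660/20 nm filters.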

[8] = Drug uptake in Balb/c mouse liver implanted with mouse Colon 26 cells at 0.3 umol/kg, iv after 24 hrs by reflectance spectroscopic analysis; format: ADME, organism-based; details: in vivo
[9] = Drug uptake in mouse Colon 26 cells at 1 uM after 24 hrs in dark by flow cytometry; format: ADME, cell-based; details: colon 26, 24 h; summary of the method: as §5
[10] = Drug uptake in mouse colon 26 cell mitochondria assessed as color overlay at 0.25 to 2 uM after 4 to 24 hrs in dark by mitotracker red dye-based confocal microscopic analysis; format: ADME; details: colon 26, 2 µM; summary of the method: as §1
[11] = Phototoxicity against human U87 cells assessed as reduction in cell viability preincubated for 24 hrs with subsequent irradiation 4 J/cm2 followed by 48 hrs incubation in dark by MTT assay; format: functional, cell-based, U-87MG ATCC; details: U-87 MG, light or radiation study; summary of the method: as §4
Mus musculus [12] = experiment: Toxicity in Balb/c mouse implanted with mouse Colon 26 cells assessed as mortality at 2.5 to 3.5 umol/kg, iv preincubated for 24 hrs subsequent irradiation at 128 J/cm2 measured up to 60 days; format: organism-based; details: in vivo, 1440 h
Summary of the method: (§6)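 BALB/c mice carried s.c. Colon-26 tumours (1 × 10⁶ cells, right posterior shoulder) grown to 4–5 mm. Conjugates were given i.v. via the tail vein at 0.4–3.5 µmol/kg. At 24 h, unanaesthetised restrained mice received 665 nm laser light on a 1.1 cm spot (128 J/cm², 14 mW/cm²). Mice were observed daily for up to 60 days for death or morbidity, which led to euthanasia.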

Mus musculus [13] = experiment: Toxicity in Balb/c mouse implanted with mouse Colon 26 cells assessed as morbidity at 2.5 to 3.5 umol/kg, iv preincubated for 24 hrs subsequent irradiation at 128 J/cm2 measured up to 60 days; format: organism-based; details: in vivo, 1440 h; summary of the method: as §6
[14] = Phototoxicity against mouse Colon 26 cells implanted in Balb/c mouse assessed as tumor cure incidents at 3.5 umol/kg, iv pretreated for 24 hrs subsequent irradiation at 128 J/cm2 measured after 60 days relative to control; format: functional; summary of the method: as §2
Colon 26 = experiment: Phototoxicity against mouse Colon 26 cells implanted in Balb/c mouse assessed as increase in tumor cure incidents at 0.75 to 1.5 umol/kg, iv preincubated for 24 hrs with subsequent irradiation at 128 J/cm2 measured up to 60 days; format: functional, organism-based; summary of the method: as §2
U-87MG ATCC = experiment: Phototoxicity against human U87 cells xenografted in immunocompromized nude mouse assessed as increase in tumor cure incidents at 1.5 umol/kg, iv preincubated for 24 hrs subsequent irradiation at 128 J/cm2 measured after 60 days; format: functional, organism-based
Summary of the method: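 Athymic nude mice bore s.c. U87 tumors (2 × 10⁶ cells) of 4–5 mm. Conjugate given i.v. at 1.5 µmol/kg. At 24 h post-injection tumors got 665 nm laser light, 128 J/cm², 14 mW/cm². Mice followed daily for regrowth; cure = no palpable tumor by day 60.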

[15] = Drug uptake in human U87 cell lysosomes assessed as color overlay at 1 uM after 24 hrs in dark by FluoSpheres yellow green dye-based confocal microscopic analysis; format: ADME, Lysosome; details: u-87mg atcc
Summary of the method: (§7)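 U87 cells held with conjugate at 1 µM, imaged 24 h later by confocal microscopy. Lysosomal FluoSpheres yellow green at 1/100,000 dilution of commercial stock; MitoTracker Red 2.5 nM for 10 min. Overlays of the conjugate signal with each organelle dye.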

[16] = Drug uptake in mouse colon 26 cell mitochondria assessed as color overlay at 1 uM after 24 hrs in dark by mitotracker red dye-based confocal microscopic analysis; format: ADME; details: colon 26, 24 h
Summary of the method: (§8)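 Colon-26 cells held with conjugate at 1 µM, imaged 24 h later by confocal microscopy. Lysosomal dye FluoSpheres yellow green at 1/100,000 dilution of commercial stock; mitochondrial MitoTracker Red at 2.5 nM for 10 min. Overlays of the conjugate signal with each organelle dye.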

[17] = Drug uptake in human U87 cell mitochondria assessed as color overlay at 1 uM after 24 hrs in dark by mitotracker red dye-based confocal microscopic analysis; format: ADME; details: u-87mg atcc; summary of the method: as §7
[18] = Drug uptake in immunocompromized nude mouse tumor xenografted with human U87 cells at 0.03 umol/kg, iv after 24 to 72 hrs by reflectance spectroscopic analysis; format: ADME, organism-based, Neoplasm, U-87MG ATCC; details: in vivo
[19] = Drug uptake in mouse colon 26 cell lysosomes assessed as color overlay at 1 uM after 24 hrs in dark by FluoSpheres yellow green dye-based confocal microscopic analysis; format: ADME, Lysosome; details: colon 26, 24 h; summary of the method: as §8

| SMILES | Drug uptake [1] | Activity [2] | Drug uptake [3] | EC50 [4] | Ratio [5] | Drug uptake [6] | Drug uptake [7] | Drug uptake [8] | Drug uptake [9] | Drug uptake [10] | EC50 [11] | Activity (Mus musculus [12]) | Activity (Mus musculus [13]) | Activity [14] | Activity (Colon 26) | Activity (U-87MG ATCC) | further results |
| --- | --- | --- | --- | --- | --- | --- | --- | --- | --- | --- | --- | --- | --- | --- | --- | --- | --- |
| CCCCCCOC(C)c1c(C)c2cc3nc(c4c5[nH]c(cc6nc(cc1[nH]2)C(C)=C6CC)c(C)c5C(=O)C4)[C@@H](CCC(=O)NCCCCNC(=O)c1ccc(SC2=C(/C=C/C4=[N+](CCCCS(=O)(=O)[O-])c5ccc6ccccc6c5C4(C)C)CCC/C2=C\C=C2\N(CCCCS(=O)(=O)O)c4ccc5ccccc5c4C2(C)C)cc1)[C@@H]3C (stereo partly specified) | Active | 20% | Active | 0.13 µM | 10 | Active | Active | Active | Active | Active | 0.29 µM | – | – | – | – | – | – |
| CCCCCCOC(C)c1c(C)c2cc3nc(c4c5[nH]c(cc6nc(cc1[nH]2)C(C)=C6CC)c(C)c5C(=O)C4)[C@@H](CCC(=O)NCCNC(=O)c1cccc(SC2=C(/C=C/C4=[N+](CCCCS(=O)(=O)[O-])c5ccc6ccccc6c5C4(C)C)CCC/C2=C\C=C2\N(CCCCS(=O)(=O)O)c4ccc5ccccc5c4C2(C)C)c1)[C@@H]3C (stereo partly specified) | Active | 80% | Active | 1.58 µM | 2.5 | Active | – | Active | – | Active | 0.57 µM | Toxic | Toxic | – | – | – | – |
| CCCCCCOC(C)c1c(C)c2cc3nc(c4c5[nH]c(cc6nc(cc1[nH]2)C(C)=C6CC)c(C)c5C(=O)C4)[C@@H](CCC(=O)NCCCCCCNC(=O)c1cccc(SC2=C(/C=C/C4=[N+](CCCCS(=O)(=O)[O-])c5ccc6ccccc6c5C4(C)C)CCC/C2=C\C=C2\N(CCCCS(=O)(=O)O)c4ccc5ccccc5c4C2(C)C)c1)[C@@H]3C (stereo partly specified) | Active | – | Active | 0.2 µM | 2.5 | Active | – | Active | – | Active | 0.38 µM | – | – | 90% | Active | – | – |
| CCCCCCOC(C)c1c(C)c2cc3nc(c4c5[nH]c(cc6nc(cc1[nH]2)C(C)=C6CC)c(C)c5C(=O)C4)[C@@H](CCC(=O)NCCNC(=O)c1ccc(SC2=C(/C=C/C4=[N+](CCCCS(=O)(=O)[O-])c5ccc6ccccc6c5C4(C)C)CCC/C2=C\C=C2\N(CCCCS(=O)(=O)O)c4ccc5ccccc5c4C2(C)C)cc1)[C@@H]3C (stereo partly specified) | Active | – | Active | 2.51 µM | 2 | Active | – | Active | – | Active | 0.79 µM | Toxic | Toxic | – | – | – | – |
| CCCCCCOC(C)c1c(C)c2cc3nc(c4c5[nH]c(cc6nc(cc1[nH]2)C(C)=C6CC)c(C)c5C(=O)C4)[C@@H](CCC(=O)NCCCCCCNC(=O)c1ccc(SC2=C(/C=C/C4=[N+](CCCCS(=O)(=O)[O-])c5ccc6ccccc6c5C4(C)C)CCC/C2=C\C=C2\N(CCCCS(=O)(=O)O)c4ccc5ccccc5c4C2(C)C)cc1)[C@@H]3C (stereo partly specified) | Active | – | Active | 0.72 µM | 2.3 | Active | – | Active | – | Active | 0.59 µM | – | – | 70% | Active | Active | – |
| CCCCCCOC(C)c1c(C)c2cc3nc(c4c5[nH]c(cc6nc(cc1[nH]2)C(C)=C6CC)c(C)c5C(=O)C4)[C@@H](CCC(=O)NCCCCNC(=O)c1cccc(SC2=C(/C=C/C4=[N+](CCCCS(=O)(=O)[O-])c5ccc6ccccc6c5C4(C)C)CCC/C2=C\C=C2\N(CCCCS(=O)(=O)O)c4ccc5ccccc5c4C2(C)C)c1)[C@@H]3C (stereo partly specified) | – | 80% | – | 0.18 µM | 6.5 | – | Active | Active | Active | – | 0.15 µM | – | – | – | – | Active | Drug uptake [15]: Active; Drug uptake [16]: Active; Drug uptake [17]: Active; Drug uptake [18]: Active; Drug uptake [19]: Active |
